In ChEMBL document CHEMBL4613305, “Chiral Separation, X-ray Structure, and Biological Evaluation of a Potent and Reversible Dual Binding Site AChE Inhibitor” (ACS Med Chem Lett, 2020):

Legend:
[1] = molecular target: T1, Acetylcholinesterase (Homo sapiens, UniProt P22303); assay: Mixed type inhibition of human AChE using acetylthiocholineiodide as substrate measured for every 30 sec for 5 mins by Ellman's method
[2] = molecular target: T2, Cholinesterase (Homo sapiens, UniProt P06276); assay: Inhibition of human BChE using butyrylthiocholineiodide as substrate measured for every 30 sec for 5 mins by Ellman's method
Procedure, shortened: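 Values are mean ± SEM of three independent experiments.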

[3] = molecular target: T1, Acetylcholinesterase; assay: Inhibition of human AChE using acetylthiocholineiodide as substrate measured for every 30 sec for 5 mins by Ellman's method
[4] = molecular target: T2, Cholinesterase; assay: Inhibition of human BChE using butyrylthiocholineiodide as substrate at 10 uM measured for every 30 sec for 5 mins by Ellman's method relative to control
Procedure, shortened: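 Single-concentration test, reported as % inhibition at 10 μM. Values are mean ± SEM of three independent experiments.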

[5] = molecular target: Cholinesterases; ACHE & BCHE (Homo sapiens) (UniProt P06276+P22303); assay: Selectivity index, ratio of IC50 for human BChE to IC50 for human AChE; assay type: protein assay
[6] = Apparent permeability across apical to basolateral side in MDCK-MDR1 cells at 75 uM incubated for 2 hrs by UV-spectroscopy; assay type: ADME, cell-based, Canis lupus familiaris; conditions: dog
Procedure, shortened: (§1)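 MDCK-MDR1 monolayers expressing the P-gp efflux system. Apparent permeability (Papp) was measured in both directions: apical to basolateral, and basolateral to apical. Efflux ratio = Papp BL/Papp AP. Values are mean ± SEM of three independent experiments.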

[7] = test system: MDCK-MDR1; assay: Cytotoxicity against MDCK-MDR1 cells assessed as cell viability incubated for 72 hrs by MTT assay relative to control; assay type: ADME, cell-based; conditions: Canis lupus familiaris, MDCK-MDR1, 72 h
[8] = Cytotoxicity against human HepG2 cells assessed as cell viability at 20 to 100 uM incubated for 2 hrs by MTT assay relative to control; assay type: cell-based; conditions: read-out: Activity
Procedure, shortened: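 HepG2 human liver cancer cells were exposed to 20–100 μM for 2 h. Viability was read by MTT reduction, expressed as % of untreated control cells in DMEM. Values are mean ± SEM of six replicates. Difference from control was tested by Student's t test (p < 0.01).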

[9] = Efflux ratio of apparent permeability across basolateral to apical side to apical to basolateral side in MDCK-MDR1 cells at 75 uM incubated for 2 hrs by UV-spectroscopy; assay type: ADME, cell-based, Canis lupus familiaris; conditions: dog
Procedure, shortened: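 MDCK-MDR1 monolayers expressing the P-gp efflux system. Apparent permeability was measured in both directions, apical→basolateral and basolateral→apical. Efflux ratio calculated as Papp BL / Papp AP. Papp values are mean ± SEM of three independent experiments.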

[10] = Apparent permeability across basolateral to apical side in MDCK-MDR1 cells at 75 uM incubated for 2 hrs by UV-spectroscopy; assay type: ADME, cell-based, Canis lupus familiaris; conditions: dog; procedure, shortened: as §1
[11] = Cytotoxicity against MDCK-MDR1 cells assessed as cell viability at 100 uM incubated for 24 hrs by MTT assay relative to control; assay type: ADME, cell-based, Canis lupus familiaris; conditions: dog, read-out: Activity
[12] = Cytotoxicity against MDCK-MDR1 cells assessed as cell viability at 100 uM incubated for 72 hrs by MTT assay relative to control; assay type: ADME, cell-based, Canis lupus familiaris; conditions: dog, read-out: Activity
[13] = molecular target: T1, Acetylcholinesterase; assay: Potency index, ratio of Ki of donepezil to Ki of compound for mixed type inhibition of human AChE using acetylthiocholineiodide as substrate measured for every 30 sec for 5 mins by Ellman's method

T1 sequence (P22303 whole entry): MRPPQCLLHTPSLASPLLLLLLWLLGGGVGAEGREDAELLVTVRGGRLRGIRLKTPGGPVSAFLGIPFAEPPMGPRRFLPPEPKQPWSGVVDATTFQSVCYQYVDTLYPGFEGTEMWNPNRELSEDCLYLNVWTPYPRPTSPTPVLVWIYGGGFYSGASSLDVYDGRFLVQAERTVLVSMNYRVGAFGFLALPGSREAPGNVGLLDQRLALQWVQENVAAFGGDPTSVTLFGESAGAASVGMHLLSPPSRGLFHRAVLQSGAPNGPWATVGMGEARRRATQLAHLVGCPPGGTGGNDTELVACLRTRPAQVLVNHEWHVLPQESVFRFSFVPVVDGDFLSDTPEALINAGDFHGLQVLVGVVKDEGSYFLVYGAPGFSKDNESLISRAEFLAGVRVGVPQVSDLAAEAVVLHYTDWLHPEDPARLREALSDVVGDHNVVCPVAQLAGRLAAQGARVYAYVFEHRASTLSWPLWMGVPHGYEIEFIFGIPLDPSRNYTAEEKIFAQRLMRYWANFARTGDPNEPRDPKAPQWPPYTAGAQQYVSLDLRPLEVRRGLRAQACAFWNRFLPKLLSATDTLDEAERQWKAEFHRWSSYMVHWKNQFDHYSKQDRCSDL
T2 sequence (P06276 whole entry): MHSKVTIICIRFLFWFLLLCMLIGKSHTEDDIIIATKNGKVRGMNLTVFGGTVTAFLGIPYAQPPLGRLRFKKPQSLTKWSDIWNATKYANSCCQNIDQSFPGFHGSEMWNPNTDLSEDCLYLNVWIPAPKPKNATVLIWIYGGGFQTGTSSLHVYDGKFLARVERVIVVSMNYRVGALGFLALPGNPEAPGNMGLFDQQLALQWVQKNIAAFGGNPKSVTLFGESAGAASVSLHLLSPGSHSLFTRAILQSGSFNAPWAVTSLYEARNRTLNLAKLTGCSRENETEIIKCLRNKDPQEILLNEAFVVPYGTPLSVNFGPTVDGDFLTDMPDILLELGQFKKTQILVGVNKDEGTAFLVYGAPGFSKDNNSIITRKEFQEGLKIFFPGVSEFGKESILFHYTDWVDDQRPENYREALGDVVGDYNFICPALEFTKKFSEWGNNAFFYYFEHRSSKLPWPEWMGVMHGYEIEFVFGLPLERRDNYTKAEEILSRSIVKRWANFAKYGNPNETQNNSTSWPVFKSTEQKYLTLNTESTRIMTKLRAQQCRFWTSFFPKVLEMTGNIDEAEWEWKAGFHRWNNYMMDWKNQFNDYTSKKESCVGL
Sequence of Cholinesterases; ACHE & BCHE (Homo sapiens) (P06276 whole entry, looked up): as the sequence (P06276 whole entry) above
Sequence of Cholinesterases; ACHE & BCHE (Homo sapiens) (P22303 whole entry, looked up): as the sequence (P22303 whole entry) above

SMILES: COc1cc2cc(NC(=O)[C@H]3CCC[C@@H](NCc4ccccc4)C3)c(=O)oc2cc1OC
- Ki [1]: 93.4 nM
- IC50 [2]: 2330 nM
- IC50 [3]: 380 nM

SMILES: COc1cc2cc(NC(=O)CCCNCc3ccccc3)c(=O)oc2cc1OC
- IC50 [2]: 181 nM
- IC50 [3]: 748 nM

SMILES: COc1cc2cc(NC(=O)C3CCN(Cc4ccccc4)CC3)c(=O)oc2cc1OC
- inhibition [4]: 21%
- IC50 [3]: 223 nM

SMILES: COc1cc2cc(NC(=O)[C@@H]3CCC[C@H](NCc4ccccc4)C3)c(=O)oc2cc1OC
- Ki [1]: 19.1 nM
- IC50 [2]: 14100 nM
- IC50 [3]: 19.2 nM
- Ratio IC50 [5]: 730

SMILES: COc1cc2cc(NC(=O)[C@H]3CCC[C@@H](NCc4ccccc4)C3)c(=O)oc2cc1OC (racemic) [listing 1 of 2 here]
- Papp A→B at 2 h, 75 µM [6]: 37 ×10⁻⁶ cm/s
- Ki [1]: 46.6 nM
- IC50 [2]: 6250 nM
- IC50 [7]: 30000 nM
- viability at 2 h, up to 100 µM [8]: 80 to 90%
- efflux ratio at 2 h, 75 µM [9]: 0.22
- IC50 [3]: 36.5 nM
- Papp B→A at 2 h, 75 µM [10]: 8.4 ×10⁻⁶ cm/s
- viability at 24 h, 100 µM [11]: 60%
- viability at 72 h, 100 µM [12]: 37%

SMILES: COc1cc2cc(NC(=O)[C@H]3CCC[C@@H](NCc4ccccc4)C3)c(=O)oc2cc1OC (racemic) [listing 2 of 2 here]
- Ratio Ki [13]: 4

SMILES: CN1C(=O)CN=C(c2ccccc2)c2cc(Cl)ccc21 [DIAZEPAM]
- efflux ratio at 2 h, 75 µM [9]: 0.7
